An excerpt weighted towards active compounds, which were near 1.8% of everything screened.
CHRM4 antagonist: CHRM4 antagonism in calcium assay; P08173; CHO-hM4 cells, ACh EC80, Fluo-8 calcium fluorescence; inhibition, % at 3 µM; 0.73% of 360,000 active;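 active = inhibition above its plate's cutoff, the mean inhibition of sample wells plus 3 SD, cut at about 27% in these data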;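 note: 0% = acetylcholine EC80 with DMSO and 100% = DMSO without agonist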
Target sequence (P08173 whole entry, looked up): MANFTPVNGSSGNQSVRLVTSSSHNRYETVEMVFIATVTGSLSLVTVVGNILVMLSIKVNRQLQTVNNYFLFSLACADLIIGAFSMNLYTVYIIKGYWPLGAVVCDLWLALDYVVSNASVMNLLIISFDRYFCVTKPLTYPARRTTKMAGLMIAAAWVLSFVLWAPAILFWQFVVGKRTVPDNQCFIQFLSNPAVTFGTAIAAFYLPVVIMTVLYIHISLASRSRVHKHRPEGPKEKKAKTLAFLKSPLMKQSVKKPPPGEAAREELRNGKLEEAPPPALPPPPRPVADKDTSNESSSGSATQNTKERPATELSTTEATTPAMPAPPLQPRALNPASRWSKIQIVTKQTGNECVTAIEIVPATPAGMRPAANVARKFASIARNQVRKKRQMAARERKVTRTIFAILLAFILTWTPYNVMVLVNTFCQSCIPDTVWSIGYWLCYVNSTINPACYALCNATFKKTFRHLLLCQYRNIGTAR
M4 PAM: positive allosteric modulators of human muscarinic M4 receptor; CHO-K1 hM4/Gqi5, Fluo-8 calcium fluorescence, ACh EC20; 0% = ACh EC20, 100% = maximal ACh; P08173; 0.4% of 360,000 active; activation, % at 3 µM;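 active = activation above its plate's cutoff, the mean activation of sample wells plus 3 SD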
M5 PAM: CHRM5 positive allosteric modulation | 0.3% of 360,000 active | CHO-K1 hM5, Fluo-8 calcium, ACh EC20 PAM; 0% = ACh EC20, 100% = ACh EC100 | activation, % at 3 µM | P08912;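 active = activation above the run cutoff, the mean activation of all test compounds plus 3 SD, cut at about 18% in these data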
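Measured by: Fluo-8 calcium fluorescence; material: human M5 receptor in CHO-K1 cells; schedule: Post-acetylcholine fluorescence recording 140 s; benchmarks: low control EC20 acetylcholine (0%), high control EC100 acetylcholine (100%); read-out: Max/basal fluorescence ratio as % of EC20–EC100 ACh window; compound: single dose, 3 µM nominal final test concentration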
M5 ag: CHRM5 agonism in calcium assay; P08912; CHO-K1 hM5 cells, Fluo-8 calcium fluorescence; 0% DMSO wells, 100% maximal acetylcholine response; activation, % at 3 µM; 0.19% of 360,000 active;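 active = activation above the run's mean over test compounds plus 3 SD, cut at about 23% in these data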;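 note: signal is peak over basal fluorescence ratio across the kinetic read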
M5 antag: antagonists of human muscarinic M5 receptor (CHRM5); CHO-hM5 cells, Fluo-8 calcium fluorescence, ACh EC80; P08912; 0.59% of 360,000 active; AID 624040; inhibition, % at 3 µM;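 active = inhibition above a per-plate cutoff, the mean of that plate's test compounds plus 3 SD, cut at about 27% in these data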;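 note: 0% = acetylcholine EC80 with DMSO and 100% = DMSO without agonist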
M4 ag: CHRM4 agonism in calcium assay; P08173; activation, % at 3 µM; CHO-K1 hM4/Gqi5, Fluo-8 calcium fluorescence; vehicle 0%, full acetylcholine response 100%; 0.14% of 360,000 active;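 active = activation above the run mean over all test wells plus 3 SD, cut at about 32% in these data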;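 note: peak over basal fluorescence ratio per well then scaled between controls; 0% = DMSO wells and 100% = acetylcholine at EC100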
The depositor's hits bear a star.

SMILES | CHRM4 antagonist | M4 PAM | M5 PAM | M5 ag | M5 antag | M4 ag
O=C(NCCN1CCC(n2c(=O)[nH]c3ccccc32)CC1)C(c1ccccc1)c1ccccc1 | 15.7 | -12.1 | -24.0 | -4.0 | 36.7* | 5.4
COc1cc2cc(C(=O)NC(C)c3cccc4ccccc34)c(N)nc2cc1OC (stereo not given) | -5.6 | 1.6 | -16.1 | 2.5 | 19.3 | 13.3
CCCCN(C(=O)c1ccc(Cl)c([N+](=O)[O-])c1)c1c(N)n(CCC)c(=O)[nH]c1=O | 5.2 | 2.2 | 6.2 | -3.1 | -6.9 | 0.6
CC(C)C(C(=O)NC1CCCC1)N1CCC(O)(c2ccc(Cl)cc2)CC1 (stereo not given) | -5.9 | 6.7 | -4.4 | 0.1 | 3.0 | 0.7
Cc1sc2ncnc(N3CCN(S(=O)(=O)c4ccc(C(C)(C)C)cc4)CC3)c2c1C | -5.6 | 5.7 | -3.1 | 1.9 | 11.9 | 1.9
COc1ccc(N(C(=O)COc2ccccc2OC)S(=O)(=O)c2ccc(C)cc2)cc1 | -5.7 | 26.3* | 6.3 | -3.7 | -3.5 | 1.1
CCCCNC(=O)CSc1nnc(Cc2ccc(Cl)c(Cl)c2)c(=O)[nH]1 | -8.2 | 2.0 | 1.8 | -1.6 | 9.6 | -0.1
COc1ccc2cc(C(=O)C3CCCN(C(=O)c4cnn(C(C)C)c4)C3)ccc2c1 (stereo not given) | -4.5 | -1.4 | -4.1 | -2.3 | 0.0 | 5.8
O=C(Nc1ccc(Cl)cc1)Nc1nnc(CSc2ccc(Cl)cc2)s1 | 5.7 | -4.0 | -0.3 | 0.1 | -5.9 | 2.0
COc1ccc(C(=O)Oc2ccc3ccc(=O)oc3c2)cc1 | -16.2 | 3.0 | -4.3 | -2.4 | 2.3 | 7.6
COc1ccc(-c2[nH]ncc2Oc2ccccc2OC)c(O)c1 | -19.3 | 19.5* | -3.4 | 0.6 | -2.1 | 1.6
Cc1ccccc1C(=O)NNC(=S)NC(=O)c1cccs1 | 8.9 | -13.1 | -10.9 | 15.3 | 14.7 | 39.1*
CCCOc1ccc(C(=O)NNC(=S)NC(=O)c2cccs2)cc1 | 63.2* | -16.4 | -16.8 | 72.0* | 41.9* | 109.7*
Cc1ccc(Oc2ccccc2NC(=O)C2=COCCO2)cc1 | -8.5 | 2.9 | -2.0 | -5.4 | 4.3 | -1.7
CCSc1ccc(-c2nn(-c3ccccc3)cc2/C=C(/C#N)C(=O)NC)cc1 | 7.6 | -4.0 | -3.4 | -0.8 | -6.5 | 1.0
COc1ccc(-c2cc(C(N)=O)nc(N3CCCCCC3)n2)cc1 | -5.0 | 27.8* | 11.7 | -4.3 | -13.9 | -0.8
CC1CCCN(CCCCOc2cccc(Br)c2)C1 (stereo not given) | 35.2* | -17.8 | -17.5 | -7.8 | 4.8 | 4.0
Fc1ccc(COc2ccc(Cl)cc2/C=N/Nc2nc(N3CCCC3)nc(N3CCCC3)n2)cc1 | -0.7 | -15.4 | -9.3 | 1.7 | 17.1 | 34.1*
O=C(Cn1cnc2c(nnn2Cc2ccccc2)c1=O)c1ccccc1 | -22.3 | 18.1* | -3.7 | 1.7 | -0.1 | 5.2
COc1ccc(NC(=O)CCNC(=O)C2CCN(S(=O)(=O)c3ccc(OC)cc3)CC2)cc1 | 4.4 | -6.0 | -3.6 | -2.7 | 13.3 | 0.0
CN(C)CCN1CCN(C(c2ccnc3ccccc23)c2nnnn2-c2ccc3c(c2)OCCO3)CC1 (stereo not given) | -11.3 | 11.3 | 0.0 | -0.2 | -10.8 | 0.5
CCc1ccc(NC(=O)CSc2nc(=O)n(CCCN(C)C)c3c2CCC3)cc1 | -9.1 | 7.8 | -19.1 | -5.6 | 30.9* | -0.3
O=C([C@@H]1CCCN1C1=NS(=O)(=O)c2ccccc21)N1CCN(c2ccccc2)CC1 | -3.4 | 2.0 | 4.1 | -0.1 | -6.0 | 3.6
CCN1C(=O)c2cccc3c(N)ccc(c23)C1=O | 44.2* | -23.8 | -19.1 | 104.0* | 27.0* | 316.9*
N#Cc1nc(-c2ccccc2Cl)oc1N1CCN(C(=O)c2ccco2)CC1 | -6.9 | 6.7 | 23.0* | -0.4 | -18.5 | 0.4

From PubChem BioAssay
